How the values were obtained:
Assay type in all cases: functional
Details in all cases: route intraperitoneal
[1] = tested on: Staphylococcus aureus; assay: Antibacterial activity against Staphylococcus aureus SD in rat graft model assessed as biofilm reduction at 30 mg/kg, ip administered as seven doses, 2 days after graft implantation
In short: (§1)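 Wistar rats (n = 5) with 1-cm2 collagen-sealed Dacron grafts implanted subcutaneously. 2 × 10^7 exponentially growing bacteria inoculated onto the graft. RIP given intraperitoneally daily for 1, 4 or 7 days, starting immediately after implantation or 2 days later. Grafts explanted on day 10. Bacterial load expressed as CFU/ml; detection limit 10 CFU/ml. Untreated challenged controls.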

[2] = tested on: Staphylococcus aureus; assay: Antibacterial activity against Staphylococcus aureus SD in rat graft model assessed as biofilm reduction at 10 mg/kg, ip administered as single dose immediately after graft implantation; in short: as §1
[3] = tested on: Staphylococcus aureus; assay: Antibacterial activity against Staphylococcus aureus SD in rat graft model assessed as biofilm reduction at 30 mg/kg, ip administered as single dose, 2 days after graft implantation; in short: as §1
[4] = tested on: Staphylococcus aureus; assay: Antibacterial activity against Staphylococcus aureus SD in rat graft model assessed as biofilm reduction at 20 mg/kg, ip administered as four doses, 2 days after graft implantation; in short: as §1
[5] = tested on: Staphylococcus aureus; assay: Antibacterial activity against Staphylococcus aureus SD in rat graft model assessed as biofilm reduction at 10 mg/kg, ip administered as four doses, 2 days after graft implantation; in short: as §1
[6] = tested on: Staphylococcus aureus; assay: Antibacterial activity against Staphylococcus aureus SD in rat graft model assessed as biofilm reduction at 10 mg/kg, ip administered as seven doses, 2 days after graft implantation; in short: as §1
[7] = tested on: Staphylococcus aureus; assay: Antibacterial activity against Staphylococcus aureus SD in rat graft model assessed as biofilm reduction at 20 mg/kg, ip administered as seven doses, 2 days after graft implantation; in short: as §1
[8] = tested on: Staphylococcus aureus; assay: Antibacterial activity against Staphylococcus aureus SD in rat graft model assessed as biofilm reduction at 30 mg/kg, ip administered as four doses, 2 days after graft implantation; in short: as §1
[9] = tested on: Staphylococcus aureus; assay: Antibacterial activity against Staphylococcus aureus SD in rat graft model assessed as biofilm reduction at 10 mg/kg, ip administered as single dose, 2 days after graft implantation; in short: as §1
[10] = tested on: Staphylococcus aureus; assay: Antibacterial activity against Staphylococcus aureus SD in rat graft model assessed as biofilm reduction at 20 mg/kg, ip administered as single dose immediately after graft implantation; in short: as §1
[11] = tested on: Staphylococcus aureus; assay: Antibacterial activity against Staphylococcus aureus SD in rat graft model assessed as biofilm reduction at 20 mg/kg, ip administered as single dose, 2 days after graft implantation; in short: as §1
[12] = tested on: Staphylococcus aureus; assay: Antibacterial activity against methicillin-resistant Staphylococcus aureus ATCC 43300 in rat graft model assessed as biofilm reduction at 3 mg/kg, ip administered as seven dose, 3 days after graft implantation
In short: (§2)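 Wistar rats (n = 15) with subcutaneous 1-cm2 collagen-sealed Dacron grafts challenged with MRSA. Treatment began 3 days after implantation, once the biofilm was established. RIP 10 mg/kg and/or teicoplanin 3 mg/kg given ip daily for 7 days. Grafts explanted on day 10 and counted as CFU/ml. Untreated controls explanted on days 3 and 10.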

[13] = tested on: Staphylococcus aureus; assay: Antibacterial activity against methicillin-resistant Staphylococcus aureus ATCC 43300 in rat graft model assessed as biofilm reduction at 10 mg/kg, ip administered as seven dose, 3 days after graft implantation; in short: as §2
[14] = tested on: Staphylococcus aureus; assay: Antibacterial activity against Staphylococcus aureus SD in rat graft model assessed as biofilm reduction at 30 mg/kg, ip administered as single dose immediately after graft implantation; in short: as §1

H-YSPWTNF-NH2
CFU/ml [1]: 290
CFU/ml [2]: 50000
CFU/ml [3]: 760000
CFU/ml [4]: 6300
CFU/ml [5]: 53000
CFU/ml [6]: 6700
CFU/ml [7]: 410
CFU/ml [8]: 850
CFU/ml [9]: 8400000
CFU/ml [10]: 9400
CFU/ml [11]: 3000000
CFU/ml [12]: 36000
CFU/ml [13]: 78000
CFU/ml [14]: 2300

From ChEMBL document CHEMBL1143826, “Treatment of Staphylococcus aureus biofilm infection by the quorum-sensing inhibitor RIP” (2007)
